RanGTP-Imp inh = disruptors of Ran-importin-beta complex formation – biochemical, FRET, CFP-Ran, YFP-importin-beta, homogeneous, primary screen. cell-free CFP-Ran/YFP-importin-beta FRET ratio. inhibition, % (no concentration beside the values). hit rate 1.1% among 300,000;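 active = more than half of the replicate wells show a fall in the fluorescence ratio signal beyond about 16%, limit read from the data, passing the limit was not always enough; inconclusive = exactly half of the replicate wells pass the set limit; inactive = fewer than half of replicates pass the limit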;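 note: 0% = DMSO wells and 100% = Ran loaded with GDP instead of GTP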
MEX-5 binding = C. elegans MEX-5 TCR-2 RNA binding activity; Q9XUB2; activity score (negative = inhibition of binding), % at 10 µM; MEX-5/FITC-TCR2 RNA binding, fluorescence polarization; hits give low values; hit rate 0.38% among 300,000;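 active = inhibition past about -25% in most replicates, and total fluorescence under double the plate's negative control median, limit read from the data; inconclusive = replicates evenly split on the limit, or fluorescence at least double controls; inactive = too little inhibition in most replicates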;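 note: 0% = DMSO and -100% = 5 µM competing unlabeled TCR2 RNA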
Target sequence (Q9XUB2 whole entry, looked up): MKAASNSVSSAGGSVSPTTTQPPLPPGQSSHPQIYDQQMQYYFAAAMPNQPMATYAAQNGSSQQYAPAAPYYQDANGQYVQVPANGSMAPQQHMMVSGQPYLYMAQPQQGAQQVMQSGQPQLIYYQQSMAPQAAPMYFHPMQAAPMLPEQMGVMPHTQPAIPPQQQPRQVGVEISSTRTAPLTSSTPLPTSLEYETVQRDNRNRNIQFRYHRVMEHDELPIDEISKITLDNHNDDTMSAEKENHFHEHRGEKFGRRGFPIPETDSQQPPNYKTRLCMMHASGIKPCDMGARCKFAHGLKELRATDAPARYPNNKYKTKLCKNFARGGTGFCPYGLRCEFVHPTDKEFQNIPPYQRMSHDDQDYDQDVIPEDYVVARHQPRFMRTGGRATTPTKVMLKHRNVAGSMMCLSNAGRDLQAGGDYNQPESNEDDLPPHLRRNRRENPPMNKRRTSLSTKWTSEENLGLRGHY
Runt-SMMHC FRET = blocks binding of human RUNX1 Runt domain to CBFb-SMMHC. Cerulean-Runt/Venus-CBFb-SMMHC FRET ratio 530/480, 1 h. inhibition, % at 20 µM. hit rate 0.74% among 220,000;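 active = mean inhibition across duplicate retests at 20 µM reaching about 50%, limit read from the data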;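 note: 0% = DMSO wells and 100% = wells with excess untagged CBFb-SMMHC; inhibitors lower the FRET ratio by blocking Runt binding to CBFb-SMMHC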
Runt-CBFb FRET = Runt domain-CBFb interaction inhibition | Cerulean-Runt/Venus-CBFb FRET ratio 530/480, 1 h | AID 1496 | hit rate 0.46% among 220,000 | inhibition, % at 20 µM | Q01196+Q13951;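 active = inhibition over about 50% at 20 µM in the single-dose screen, limit read from the data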;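 note: 0% = DMSO wells and 100% = excess unlabeled CBFb competitor control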
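Buffer or medium: Tris pH 7.5 buffer with BSA. Assay system: Cerulean-labeled Runt domain protein. Amount: each fluorescent fusion protein 100 nM. Read-out basis: loss of energy transfer signal. Incubation: 1 h compound exposure, room temperature. Probe or stimulus: Venus-CBFb binding partner, 100 nM. Detection: FRET, excitation 422 nm, emission at 530 and 480 nm.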
proKLK7 act = proKLK7 (human) activation, primary screen | P49862 | purified proKLK7, EDANS-DABCYL substrate fluorescence; 100% is mature enzyme control, 0% vehicle | activation, % at 7 µM | hit rate 0.9% among 370,000;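 active = activation above the mean of all tested compounds plus 3 SD, computed per campaign excluding outliers beyond control limits, cut at about 13% in these data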
* = called active by the depositor. The list is not random: actives were taken first. Their share in the collection is about 2.1%.

`C[C@H](CO)N1C[C@H](C)[C@H](CN(C)S(=O)(=O)c2cccc(F)c2)Oc2ncc(-c3cccc(C(=O)N(C)C)c3)cc2C1=O` gave proKLK7 act 0.
For COc1cc(-n2nc(C)c3c2OC(N)=C(C#N)C3c2ccccc2)c(Cl)c(Br)c1O (configuration not stated) the results were RanGTP-Imp inh 65*, MEX-5 binding 2, Runt-SMMHC FRET 8, Runt-CBFb FRET 5 and proKLK7 act 0.
For Oc1ccc(Nc2nc(N3CCCC3)c3ccccc3n2)cc1 the results were RanGTP-Imp inh -3, MEX-5 binding -1, Runt-SMMHC FRET 71*, Runt-CBFb FRET 27 and proKLK7 act 0.
For COC(=O)C[C@@H]1CC[C@H](NC(=O)Cc2ccccn2)[C@@H](CO)O1 the results were proKLK7 act 0.
Screening COc1ccc(/C=C2\N=C(C(C)(C)C)OC2=O)c(OC)c1 returned RanGTP-Imp inh -2, MEX-5 binding -7 and proKLK7 act 0.
Screening CN1CC2(Cc3c1ccc1ccccc31)C(=O)OC(C)(C)OC2=O returned RanGTP-Imp inh -1, Runt-SMMHC FRET 113*, Runt-CBFb FRET 29 and proKLK7 act 4.
`CCCc1cc(=O)oc2cc(C)c(CN3CCCC3)c(O)c12` gave RanGTP-Imp inh 3, MEX-5 binding 1, Runt-SMMHC FRET -19, Runt-CBFb FRET -4 and proKLK7 act -1.
COCCn1c(=NC(=O)c2ccc(S(=O)(=O)N3CCCc4ccccc43)cc2)sc2cc(S(C)(=O)=O)ccc21 was read as RanGTP-Imp inh 0, MEX-5 binding 2, Runt-SMMHC FRET 1, Runt-CBFb FRET -4 and proKLK7 act -1.
COc1ccc(C(=O)Nc2nc(-c3ccc([N+](=O)[O-])cc3)c(-c3ccccc3)s2)cc1 was read as RanGTP-Imp inh -7, MEX-5 binding -162* and proKLK7 act 0.
For Cc1ccn2c(=O)nc(SCC(=O)N3CCC(Cc4ccccc4)CC3)nc2c1 the results were RanGTP-Imp inh -7, MEX-5 binding 3 and proKLK7 act 1.
For O=C(NNC(=O)c1ccccc1[N+](=O)[O-])c1cnccn1 the results were RanGTP-Imp inh inconclusive, MEX-5 binding -65*, Runt-SMMHC FRET -6, Runt-CBFb FRET 1 and proKLK7 act 0.
`O=C1/C(=C/N(C(=O)c2ccco2)c2ccc(Br)cc2)Sc2ccccc21` gave RanGTP-Imp inh 25*, MEX-5 binding 0, Runt-SMMHC FRET 67 and Runt-CBFb FRET 20.
Screening COc1ccc(C2=CC(c3c(C)nn(-c4ccccc4)c3Cl)n3nnnc3N2)cc1OC (configuration not stated) returned Runt-SMMHC FRET 86*, Runt-CBFb FRET 31 and proKLK7 act 3.
`CCc1nc2ccc(C(=O)NCC3CCCCC3)cn2c1N(CCC(C)C)CCN(C)C` gave proKLK7 act 1.
For O=c1[nH][nH]c2c1C(C1CCCCC1)OC(C1CCCCC1)C2 (configuration not stated) the results were proKLK7 act -1.
Screening Clc1ccc2nc(C3CCCCC3)c(CC3CCCCC3)n2c1 returned proKLK7 act 0.
For CC1CCCN(S(=O)(=O)c2cc(C(=O)NCCc3ccc(S(N)(=O)=O)cc3)ccc2Cl)C1 (configuration not stated) the results were proKLK7 act 0.
`COc1ccc(-c2c(C)nn(-c3ccccc3)c2N)cc1OC` gave RanGTP-Imp inh 3, MEX-5 binding 0, Runt-SMMHC FRET 2, Runt-CBFb FRET 0 and proKLK7 act 0.
For C=CCOC(=O)N1CCC2CC1c1c(-c3ccc(C(F)(F)F)cc3)cccc12 (configuration not stated) the results were proKLK7 act 0.
`COC1CCN(Cc2c(C(=O)N3CCN(C4CCCCC4)CC3)nc3ccccn23)CC1` gave RanGTP-Imp inh 104* and MEX-5 binding -4.
`O=C1CS/C(=N/N=C/c2cccs2)N1` gave RanGTP-Imp inh 4, MEX-5 binding -32*, Runt-SMMHC FRET -8, Runt-CBFb FRET 2 and proKLK7 act -1.
Screening C=CCN=C1NC(CCc2ccccc2)C(C(=O)OC)=C(C)N1Cc1ccccc1C(F)(F)F (configuration not stated) returned proKLK7 act 0.
Nc1ccc(O)cc1 was read as RanGTP-Imp inh -3 and MEX-5 binding 5.
Screening O=C(Nc1ccnn1C1CCN(Cc2ccc(CO)o2)CC1)c1ccccc1 returned RanGTP-Imp inh 4, MEX-5 binding -1 and proKLK7 act 1.
Screening CN(C)S(=O)(=O)c1cccc(CNCC2COc3ccccc3O2)c1 (configuration not stated) returned RanGTP-Imp inh -1, MEX-5 binding 2 and proKLK7 act -1.
For COc1cc2c(C(=O)Nc3ccc4c(c3)OCO4)cn(CC(C)C)c(=O)c2cc1OC the results were RanGTP-Imp inh 22*, MEX-5 binding 0, Runt-SMMHC FRET 1 and Runt-CBFb FRET -14.
CCOC(=O)C1C(C(=O)OCC)C(C)(C)C1N(C)C (configuration not stated) was read as proKLK7 act 0.
Screening Cc1cccc(Cn2cc(CN3CC(N(C)CCCOC(=O)c4cc5ccccc5o4)CS3(=O)=O)nn2)c1 (configuration not stated) returned proKLK7 act 1.
For COC(=O)C(C)Oc1ccc(Cl)c(CN2OCC(C)(C)C2=O)c1 (configuration not stated) the results were RanGTP-Imp inh 0, MEX-5 binding -1 and proKLK7 act 0.
Screening CCOC1=C2CN(S(=O)(=O)c3ccc(C)cc3)C(c3ccccc3)CC2N(S(=O)(=O)c2ccccc2Cl)C(c2ccccc2)C1 (configuration not stated) returned proKLK7 act 0.
For NC(=Nc1ccc(N)cc1)C(N)=Nc1ccc(N)cc1 the results were RanGTP-Imp inh 0, MEX-5 binding -30*, Runt-SMMHC FRET 3, Runt-CBFb FRET 4 and proKLK7 act 0.
`Cc1nnc(Sc2c(N)n(C)c(=O)[nH]c2=O)s1` gave RanGTP-Imp inh 19*, MEX-5 binding -1, Runt-SMMHC FRET 5, Runt-CBFb FRET -1 and proKLK7 act 0.
For O=c1c2ccc(Cl)cc2[nH]c(=S)n1CCC1=CCCCC1 the results were RanGTP-Imp inh -5, MEX-5 binding 1, Runt-SMMHC FRET -6, Runt-CBFb FRET 3 and proKLK7 act 1.

High-throughput results deposited in PubChem by several laboratories.
